A selection: hits, their analogues and other compounds. The true share with any hit is near 3.5%.
RGS4 pot = RGS4 potentiation or activation; HEK293 M3R/inducible RGS4, carbachol calcium flux Fluo4; stronger effect = lower value; B-score at 10 µM; actives 0.92% (n = 310,000);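 active = B-score of the integrated calcium signal more than 4 SD below the library mean, with starting fluorescence not abnormally high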;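 note: negative B-score means reduced calcium response which marks RGS4 activation or potentiation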
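Material: M3R-expressing HEK293 line, RGS4 induced by doxycycline | Schedule: Overnight RGS4 induction, 30 min dye load 37 °C, 20 min compound RT | Measured by: Fluo4 fluorescence kinetic imaging of calcium | Read-out: Integrated calcium ratio converted to B score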
MrgX1 ag = agonists of human MrgX1 receptor. B-score at 10 µM. Q96LB2. AID 588627. actives 0.44% (n = 310,000). MrgX1-HEK293 cells, Fluo-4 calcium fluorescence, agonist mode; stronger effect = higher value;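 active = calcium response B-score plate-corrected fluorescence ratio at least 3 library SD, with starting fluorescence B-score inside 5 SD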
Target sequence (Q96LB2 whole entry, looked up): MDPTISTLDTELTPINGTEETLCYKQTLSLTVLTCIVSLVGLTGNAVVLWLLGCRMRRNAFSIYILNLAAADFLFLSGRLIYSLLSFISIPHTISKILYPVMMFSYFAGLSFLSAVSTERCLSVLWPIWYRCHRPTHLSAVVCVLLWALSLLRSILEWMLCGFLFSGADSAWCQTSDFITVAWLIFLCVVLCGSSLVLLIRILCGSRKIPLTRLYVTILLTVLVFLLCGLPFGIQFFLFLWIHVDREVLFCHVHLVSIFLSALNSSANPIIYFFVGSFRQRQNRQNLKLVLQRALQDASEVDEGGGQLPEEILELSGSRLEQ
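Material: MrgX1-expressing HEK293 cells / Dosing: compound as first of three additions / Incubation: overnight seeding, then 1 h dark dye loading / Signal: Fluo-4 NW calcium fluorescence / Evaluation: B-scored fluorescence response ratio / Benchmarks: positive and negative control wells on each plate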
MrgX1 PAM = allosterically activates human MrgX1 receptor signaling; Q96LB2; MrgX1-HEK293, Fluo-4 calcium flux, FDSS; stronger effect = higher value; B-score at 10 µM; actives 0.63% (n = 310,000);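 active = plate-corrected calcium response at least 3 library SD above typical, normal starting fluorescence, not activating the receptor alone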;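 note: compound read alongside a low EC10 to EC30 dose of BAM8-22 agonist; peak minus trough fluorescence over baseline measured at the second addition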
RGS4 inh = inhibitors of human RGS4; P49798; HEK293 M3R/RGS4 inducible, Fluo-4 calcium flux; stronger effect = higher value; triggered by carbachol at its EC20; B-score at 10 µM; actives 0.45% (n = 310,000);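 active = B-score, a plate-corrected calcium signal, over three deviations above library mean, with baseline fluorescence within five deviations of library mean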;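 note: RGS4 expression induced by doxycycline in cells with stable M3 receptor; B-score is computed from the integrated fluorescence ratio over baseline after carbachol; higher B-score means a larger calcium signal and so more RGS4 inhibition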
Target sequence (P49798 whole entry, looked up): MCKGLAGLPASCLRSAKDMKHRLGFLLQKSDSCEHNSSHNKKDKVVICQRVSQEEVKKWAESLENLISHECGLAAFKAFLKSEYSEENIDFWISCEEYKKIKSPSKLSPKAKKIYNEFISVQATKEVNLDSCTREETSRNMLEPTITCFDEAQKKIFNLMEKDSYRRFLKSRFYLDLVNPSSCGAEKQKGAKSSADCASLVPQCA
MrgX1 antag = human MrgX1 receptor antagonism, primary screen. Q96LB2. B-score at 10 µM. actives 1.3% (n = 310,000). AID 588676. MRGX1-HEK293 calcium flux, Fluo-4, BAM8-22 antagonism; stronger effect = lower value;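 active = calcium-response B-score plate-corrected more than 3 library SD below zero, starting fluorescence within 5 deviations, no agonist response on first addition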;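 note: peak minus trough fluorescence over baseline after final BAM8-22 challenge near maximal dose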
RGS4 block valid = RGS4 inhibitor validation; shares compounds with RGS4 inh; HEK293 M3R/RGS4, carbachol calcium Fluo-4 fluorescence; carbachol added at its EC20; 0 = buffer wells, 100 = carbachol control; calcium response, % at 10 µM; actives 65% (n = 1,700); AID 492999;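 active = duplicate-averaged calcium response above the buffer-only control mean plus 5 SD of those controls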;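 note: integrated fluorescence ratio F max minus min over baseline F0; higher response in RGS4-induced cells means RGS4 inhibition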
RGS4 uninduced = counter-screen for RGS4 inhibitors: effect in non-induced cells | shares compounds with RGS4 inh | HEK293 M3R non-induced, carbachol calcium Fluo-4; submaximal (EC20) carbachol stimulus; buffer wells 0%, carbachol control wells 100% | activity (percent), % at 10 µM | actives 20% (n = 1,900); call rule not given here;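 note: RGS4 induction absent so cells express M3R without RGS4; higher means more calcium signal and flags a non-specific hit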
RGS4 inh ctr2 = signal in non-induced cells without carbachol, RGS4 inhibitor counter-screen. shares compounds with RGS4 inh. HEK293 M3R/RGS4 non-induced, Fluo-4 calcium, no carbachol; normalised: buffer wells 0%, carbachol wells 100%. calcium response (agonist-mode artifact), % at 10 µM. actives 22% (n = 1,900). AID 493001;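 active = duplicate-averaged calcium rise in uninduced cells above buffer wells' mean plus 5 SD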
Numbers without * were called inactive; i = inactive; x = no result given.

SMILES	RGS4 pot	MrgX1 ag	MrgX1 PAM	RGS4 inh	MrgX1 antag	RGS4 block valid	RGS4 uninduced	RGS4 inh ctr2
Cc1cccc(-n2ccc(=O)c(C(=O)Nc3ccc(S(=O)(=O)Nc4onc(C)c4C)cc3)n2)c1	i	i	i	4.68*	i	7.0%*	i	i
COc1cccc(OC)c1NC(=O)c1nc2c(nnn2Cc2ccccc2Cl)c(=O)[nH]1	i	i	i	5.45*	i	14.5%*	i	i
S=c1[nH]nc(CSCCOc2ccccc2)o1	i	i	i	i	i	x	x	x
Cc1ccc(-c2ccc(C(=O)NCc3ccc(Cl)cc3)o2)c2ccccc12	i	i	i	4.78*	i	i	i	15.5%*
O=C(CNS(=O)(=O)c1ccc(F)c(Cl)c1)NCCc1ccccc1	i	i	i	i	i	x	x	x
N#C/C(=C\c1ccncc1)c1ccccn1	i	i	i	i	i	x	x	x
CCc1nnc(NS(=O)(=O)c2ccc(N/C=C\C(=O)c3ccc4ccccc4c3)cc2)s1	i	i	i	i	i	x	x	x
COc1cccc(C2C(C(=O)c3cc4cccc(OC)c4o3)=C(O)C(=O)N2c2cc(C)on2)c1OC (stereo not drawn)	i	i	i	i	i	x	x	x
CC1=NN(Cc2ccccc2)C(=O)C1C(c1ccc(Cl)cc1)C(C#N)C#N (stereo not drawn)	i	i	i	i	i	i	i	7.0%*
O=C(O)[C@H]1CCCN1S(=O)(=O)c1cccc2cccnc12	x	i	i	x	i	x	x	x
CC(C)(C)NC(=O)COC(=O)c1ccc(O)cc1	i	i	i	i	i	x	x	x
Cc1ccccc1NC(=S)N(CCN(C)C)C(C)c1ccccn1 (stereo not drawn)	i	i	i	i	i	x	x	x
Cc1ccc(N2C(=O)Cc3ccccc3C2=O)cc1	i	i	i	i	i	i	i	i
CC(=O)Oc1ccc(/C=C2/SC(=S)N(Cc3ccccc3)C2=O)cc1	i	i	i	i	i	x	x	x
CCCNC(=O)c1ccc(COc2ccc(C)cc2)o1	i	i	i	i	i	x	x	x
C=CCNC(=O)COC(=O)c1nc2nccc(C)n2n1	i	i	i	i	i	x	i	i
CC(C)n1c(=O)c2c(O)cc(=O)oc2c2ccccc21	i	i	i	i	i	x	x	x
Oc1ccc2ccccc2c1/C=N/Nc1ccccc1	i	i	i	i	i	x	x	x
NNC(=O)COc1ccc(-c2n[nH]c(C(F)(F)F)c2-c2ccc(Br)cc2)c(O)c1	i	i	i	8.07*	i	55.5%*	61.5%*	i
CCCCn1c(SCC(=O)NCc2ccccc2)nc2ccc(N3CCOCC3)cc2c1=O	i	i	i	i	i	i	i	i
COc1cc(OC)nc(NC(=O)COC(=O)c2cccc(Cl)c2)n1	i	i	i	i	i	x	x	x
CCOC(=O)Cn1cc(/C=C/[N+](=O)[O-])c2ccccc21	i	33.2*	i	17.1*	i	56.0%*	61.0%*	14.5%*
Cc1c(C(=O)Nc2ccc(Cl)cc2)c2ccccn2c1C(=O)c1ccccc1	i	i	i	i	i	x	x	x
N#C/C(=N\Nc1cccc(F)c1)C(=O)C1CC1	i	i	i	i	i	x	x	x
Cc1ccc(-n2ncc3c(=O)[nH]c(SCC(=O)N4CCCc5ccccc54)nc32)cc1	i	i	i	i	i	x	i	i
SMILES	RGS4 pot	MrgX1 ag	MrgX1 PAM	RGS4 inh	MrgX1 antag	RGS4 block valid	RGS4 uninduced	RGS4 inh ctr2
Oc1ccc(C[C@@H]2CNCCN2CCC23CC4CC(CC(C4)C2)C3)cc1	i	i	i	i	i	x	i	16.0%*
CCC(C(=O)N1CCOCC1)n1nc(C)c2c(C)n(-c3ccccc3)nc2c1=O (stereo not drawn)	i	i	i	8.97*	i	5.0%*	i	i
Cc1ccc(SCc2[nH]nc3c2C2(CCSCC2)C(C#N)=C(N)O3)cc1	i	i	i	i	i	x	x	x
O=C(NCC1CCCO1)C(c1ccc(F)cc1)N(CCCN1CCOCC1)C(=O)c1ccc(-c2ccccc2)[nH]1 (stereo not drawn)	i	i	i	i	i	x	x	x
O=C(NCc1cccnc1)/C(=C/c1ccc(Cl)cc1)NC(=O)c1ccccc1	i	i	i	i	i	i	i	i
CN(C)CCC(=O)c1cccc(Br)c1	i	i	i	6.79*	i	i	i	28.5%*
CCOP(=O)(OCC)/C(C#N)=C/c1c[nH]c2ccccc12	i	i	i	i	i	x	x	x
Cc1cccc(NC(=S)NNC(=O)c2csc3c2CCCC3)c1	i	i	i	6.23*	i	20.5%*	54.5%*	i
CC1=NN(c2ccccc2)C(=O)/C1=C/c1ccc(-c2ccc(C)c(C(=O)O)c2)o1	i	i	i	17.1*	i	73.5%*	i	i
COc1cc(C(=O)N=C2SC3CS(=O)(=O)CC3N2c2ccccc2)cc(OC)c1OC (stereo not drawn)	i	i	i	i	i	x	x	x
COC(=O)CN1C(=O)C2(OCCCO2)c2ccccc21	i	i	i	i	i	x	x	x
